Results taken from ChEMBL document CHEMBL1123812, “Pyrroloisoquinoline antidepressants. 2. In-depth exploration of structure-activity relationships” (J Med Chem, 1987).

Key:
[1] = biological target: Sodium-dependent dopamine transporter (Rattus norvegicus) (UniProt P23977); assay: Ability to inhibit the uptake of [3H]dopamine (DA) 0.1 uM concentration at rat brain synaptosomes; assay type: functional, subcellular
Outline: (§1)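 Male Wistar rat brain synaptosomes (P2 fraction): hypothalamus for NE, striatum for DA, cerebral cortex for 5-HT. Buffer is Tris- or HEPES-buffered salt medium with glucose, ascorbate and nialamide, pH 7.4 at 37 °C. Preincubated 10 min at 37 °C with compound. Uptake started with [3H]NE 100–300 nM, [3H]DA 50–300 nM or [3H]5-HT 100–200 nM, incubated 3 min (DA) or 6–10 min (NE, 5-HT). Blanks held on ice. Filtered, counted by scintillation.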

[2] = biological target: Norepinephrine transporter (Rattus norvegicus) (UniProt Q9WTR4); assay: Ability to inhibit the uptake of [3H]norepinephrine (NE) 0.1 uM concentration at rat brain synaptosomes; assay type: functional, subcellular; outline: as §1
[3] = biological target: Sodium-dependent serotonin transporter (Rattus norvegicus) (UniProt P31652); assay: Ability to inhibit the uptake of [3H]- serotonin(5-HT) 0.1 uM concentration at rat brain synaptosomes; assay type: functional, subcellular; outline: as §1
Mus musculus [4] = species on record: Mus musculus; assay: Antagonism of tetrabenazine (TBZ)-induced depression in mice measured for ptosis; assay type: functional
Outline: (§2)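 Nonfasted male Swiss Webster mice, 18–24 g, ten per dose level and in saline controls. Test compound given ip 30 min before tetrabenazine 32 mg/kg ip; dose expressed as free base. Motor activity and ptosis scored. Control response ≤90% corrected by Abbott's formula.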

Mus musculus [5] = species on record: Mus musculus; assay: Antagonism of tetrabenazine (TBZ)-induced depression measured in mice by motor activity; assay type: functional; outline: as §2
Mus musculus [6] = species on record: Mus musculus; assay: Gross behavioral effects ascertained in mice; S indicates significant stimulant properties.; assay type: functional, organism-based
Outline: (§3)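 Male Swiss Webster mice, 18–24 g, three per dose, given ip doses of 1, 3, 10, 30, 100 and 300 mg/kg. Observed for gross behavior and held for 4 days. Scored as weak (W), stimulant (S), depressant (D) or convulsant (C).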

[7] = biological target: Sodium-dependent dopamine transporter (Rattus norvegicus, UniProt P23977); assay: Inhibition of the uptake of tritiated dopamine (DA) in rat synaptosomes; assay type: subcellular, Brain
[8] = biological target: Norepinephrine transporter (Rattus norvegicus, UniProt Q9WTR4); assay: Inhibition of uptake of tritiated norepinephrine (NE) in rat synaptosomes; assay type: subcellular, Brain
[9] = biological target: T1, Adrenergic receptor alpha-1 (Rattus norvegicus, UniProt P15823+P23944+P43140); assay: Binding affinity towards alpha-1 adrenergic receptor; assay type: protein assay
T1 sequence (P15823 whole entry): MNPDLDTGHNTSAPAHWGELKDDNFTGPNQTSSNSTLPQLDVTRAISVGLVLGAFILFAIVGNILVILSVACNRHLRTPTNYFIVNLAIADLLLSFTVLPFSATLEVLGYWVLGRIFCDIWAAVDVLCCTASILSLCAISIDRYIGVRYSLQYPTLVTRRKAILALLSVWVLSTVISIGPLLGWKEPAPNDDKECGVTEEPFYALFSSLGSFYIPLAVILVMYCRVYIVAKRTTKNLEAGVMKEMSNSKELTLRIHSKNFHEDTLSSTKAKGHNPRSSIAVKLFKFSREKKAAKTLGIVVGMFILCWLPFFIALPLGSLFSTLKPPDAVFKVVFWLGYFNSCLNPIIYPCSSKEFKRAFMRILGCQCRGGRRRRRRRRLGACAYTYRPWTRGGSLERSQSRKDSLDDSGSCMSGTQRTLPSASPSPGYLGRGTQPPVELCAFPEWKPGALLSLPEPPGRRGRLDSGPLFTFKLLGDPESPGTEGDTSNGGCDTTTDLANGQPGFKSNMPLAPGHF
T1 sequence (P23944 whole entry): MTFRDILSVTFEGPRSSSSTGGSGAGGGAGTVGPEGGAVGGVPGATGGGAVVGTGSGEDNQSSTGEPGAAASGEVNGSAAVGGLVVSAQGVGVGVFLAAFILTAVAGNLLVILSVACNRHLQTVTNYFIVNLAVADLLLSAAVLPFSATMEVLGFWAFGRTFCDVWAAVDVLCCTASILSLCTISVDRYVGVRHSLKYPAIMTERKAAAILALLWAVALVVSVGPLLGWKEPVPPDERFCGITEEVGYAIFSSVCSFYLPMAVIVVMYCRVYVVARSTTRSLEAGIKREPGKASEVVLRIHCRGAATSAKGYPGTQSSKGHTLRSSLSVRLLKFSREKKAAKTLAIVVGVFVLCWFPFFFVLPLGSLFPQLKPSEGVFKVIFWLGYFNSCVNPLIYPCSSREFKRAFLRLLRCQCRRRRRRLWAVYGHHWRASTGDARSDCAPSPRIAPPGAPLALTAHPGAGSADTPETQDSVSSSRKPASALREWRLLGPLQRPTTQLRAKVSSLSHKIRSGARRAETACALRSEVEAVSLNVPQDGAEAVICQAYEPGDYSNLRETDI
T1 sequence (P43140 whole entry): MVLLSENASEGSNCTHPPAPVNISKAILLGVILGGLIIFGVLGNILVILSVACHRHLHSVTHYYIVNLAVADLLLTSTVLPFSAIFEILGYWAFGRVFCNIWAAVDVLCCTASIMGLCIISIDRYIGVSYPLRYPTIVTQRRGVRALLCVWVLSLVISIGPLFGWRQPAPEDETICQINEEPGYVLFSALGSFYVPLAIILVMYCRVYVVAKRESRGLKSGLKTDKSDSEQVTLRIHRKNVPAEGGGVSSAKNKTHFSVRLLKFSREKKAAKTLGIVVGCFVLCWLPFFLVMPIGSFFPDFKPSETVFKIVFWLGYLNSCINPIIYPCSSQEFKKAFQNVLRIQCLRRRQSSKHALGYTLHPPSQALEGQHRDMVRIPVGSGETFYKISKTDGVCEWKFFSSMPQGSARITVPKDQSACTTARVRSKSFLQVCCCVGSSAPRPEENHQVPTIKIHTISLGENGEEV

Mus musculus [10] = species on record: Mus musculus; assay: Gross behavioral effects ascertained in mice; W indicates weak stimulant or depressant activity of little significance.; assay type: functional, organism-based; outline: as §3
[11] = biological target: Sodium-dependent dopamine transporter (Rattus norvegicus) (UniProt P23977); assay: Inhibition of tritiated dopamine (DA) uptake at 0.1 uM concentration; assay type: functional; outline: as §1

Sequence of Norepinephrine transporter (Q9WTR4 whole entry): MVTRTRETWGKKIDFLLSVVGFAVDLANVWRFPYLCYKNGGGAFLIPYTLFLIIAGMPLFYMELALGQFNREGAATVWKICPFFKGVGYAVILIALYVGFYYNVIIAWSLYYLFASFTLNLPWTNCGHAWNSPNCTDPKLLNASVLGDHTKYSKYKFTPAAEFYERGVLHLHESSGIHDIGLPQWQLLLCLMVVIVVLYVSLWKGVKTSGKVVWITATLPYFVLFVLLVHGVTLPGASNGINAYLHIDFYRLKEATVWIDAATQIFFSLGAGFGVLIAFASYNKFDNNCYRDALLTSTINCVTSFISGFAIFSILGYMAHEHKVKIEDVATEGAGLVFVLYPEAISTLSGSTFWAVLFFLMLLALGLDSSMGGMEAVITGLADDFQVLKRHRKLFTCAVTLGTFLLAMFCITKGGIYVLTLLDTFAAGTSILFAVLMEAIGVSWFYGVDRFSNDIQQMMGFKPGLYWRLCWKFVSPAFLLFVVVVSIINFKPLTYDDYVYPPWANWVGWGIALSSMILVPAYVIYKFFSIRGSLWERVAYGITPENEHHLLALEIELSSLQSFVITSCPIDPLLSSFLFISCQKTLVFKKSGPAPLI
Sequence of Norepinephrine transporter (Rattus norvegicus) (Q9WTR4 as listed by the source): as the sequence (Q9WTR4 whole entry) above
Sequence of Sodium-dependent dopamine transporter (P23977 whole entry): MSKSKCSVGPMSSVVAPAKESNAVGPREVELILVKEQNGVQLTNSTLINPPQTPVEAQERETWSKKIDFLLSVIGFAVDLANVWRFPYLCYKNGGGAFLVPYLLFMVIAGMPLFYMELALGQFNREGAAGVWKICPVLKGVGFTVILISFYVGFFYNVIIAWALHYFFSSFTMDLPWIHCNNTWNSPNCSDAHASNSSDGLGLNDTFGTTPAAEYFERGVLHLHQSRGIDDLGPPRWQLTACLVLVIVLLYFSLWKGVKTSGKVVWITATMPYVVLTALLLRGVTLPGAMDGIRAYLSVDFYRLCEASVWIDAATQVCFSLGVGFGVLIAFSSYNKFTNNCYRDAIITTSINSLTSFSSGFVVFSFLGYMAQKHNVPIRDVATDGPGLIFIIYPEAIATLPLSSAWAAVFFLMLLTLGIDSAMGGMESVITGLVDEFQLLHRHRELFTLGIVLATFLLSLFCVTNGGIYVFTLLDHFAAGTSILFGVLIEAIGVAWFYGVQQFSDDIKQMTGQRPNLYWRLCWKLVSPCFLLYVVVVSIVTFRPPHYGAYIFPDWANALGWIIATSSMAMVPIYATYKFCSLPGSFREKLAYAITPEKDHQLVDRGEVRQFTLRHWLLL
Sequence of Sodium-dependent dopamine transporter (Rattus norvegicus) (P23977 whole entry): as above
Sequence of Sodium-dependent serotonin transporter (Rattus norvegicus) (P31652 whole entry): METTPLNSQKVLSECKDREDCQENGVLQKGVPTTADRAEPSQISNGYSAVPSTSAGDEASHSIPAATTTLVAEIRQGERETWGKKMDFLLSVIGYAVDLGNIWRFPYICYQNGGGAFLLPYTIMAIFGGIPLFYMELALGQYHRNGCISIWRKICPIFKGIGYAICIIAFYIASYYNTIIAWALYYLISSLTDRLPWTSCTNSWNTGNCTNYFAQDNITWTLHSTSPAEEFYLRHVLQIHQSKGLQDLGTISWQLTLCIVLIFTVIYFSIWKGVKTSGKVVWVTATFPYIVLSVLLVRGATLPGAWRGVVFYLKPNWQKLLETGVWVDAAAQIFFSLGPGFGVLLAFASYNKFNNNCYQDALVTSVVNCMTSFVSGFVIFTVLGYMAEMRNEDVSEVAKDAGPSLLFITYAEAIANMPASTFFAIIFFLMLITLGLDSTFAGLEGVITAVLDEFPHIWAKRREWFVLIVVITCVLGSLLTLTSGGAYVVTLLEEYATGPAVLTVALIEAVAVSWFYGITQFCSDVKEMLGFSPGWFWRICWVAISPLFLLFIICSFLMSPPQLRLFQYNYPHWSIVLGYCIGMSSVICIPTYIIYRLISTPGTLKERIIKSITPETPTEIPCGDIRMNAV

Row | SMILES | inhibition [1] [%] | inhibition [2] [%] | inhibition [3] [%] | ED50 (Mus musculus [4]; Mus musculus, read-out: ED50) [mg/kg] | ED50 (Mus musculus [5]; Mus musculus, read-out: ED50) [mg/kg] | Ki [8] [nM] | also measured
1 | O=C(O)c1ccccc1[C@@H]1CN2CCC[C@H]2c2ccccc21 | 5 | 1 | 1 | – | – | – | –
2 | Br.Nc1ccc([C@@H]2CN3CCC[C@@H]3c3ccccc32)cc1 | – | – | – | ~0.01 | ~0.02 | 0.2 | behavior (Mus musculus [6]): Significant stimulant; Ki [7]: 0.86 nM
3 | FC(F)(F)c1ccccc1[C@@H]1CN2CCC[C@H]2c2ccccc21 | 0 | 12 | 4 | – | – | – | –
4 | FC(F)(F)c1cccc([C@@H]2CN3CCC[C@@H]3c3ccccc32)c1 (stereo in doubt; (-)-37b) | – | – | – | – | – | 2570 | Ki [7]: 7690 nM; Ki [9]: 30 nM
5 | Br.Oc1cccc([C@@H]2CN3CCC[C@@H]3c3ccccc32)c1 | – | – | – | 0.11 | > 10 | 0.85 | behavior (Mus musculus [6]): Significant stimulant; Ki [7]: 10.1 nM
6 | FC(F)(F)c1cc([C@@H]2CN3CCC[C@@H]3c3ccccc32)cc(C(F)(F)F)c1 | 5 | 58 | 25 | – | – | – | –
7 | FC(F)(F)c1cccc([C@@H]2CN3CCC[C@@H]3c3cccc(Cl)c32)c1 | 8 | – | 5 | – | – | ~100 | –
8 | O=C(O)c1ccccc1[C@@H]1CN2CCC[C@@H]2c2ccccc21 | 3 | 0 | 6 | – | – | – | –
9 | FC(F)(F)c1cc([C@@H]2CN3CCC[C@H]3c3ccccc32)cc(C(F)(F)F)c1 | -3 | 0 | -3 | – | – | – | –
10 | c1ccc([C@@H]2CN3CCC[C@@H]3c3ccccc32)cc1 (stereo in doubt; (-)-7b) | – | – | – | – | – | – | ED50 (Mus musculus [4]): 8.3 mg/kg; ED50 (Mus musculus [5]): >30 mg/kg; Ki [7]: 1340 nM; Ki [9]: 262 nM
11 | Br.FC(F)(F)c1ccccc1[C@@H]1CN2CCC[C@@H]2c2ccccc21 | 14 | 42 | 2 | > 3 | > 3 | – | –
12 | Br.C[C@]1(c2ccccc2)CN2CCC[C@H]2c2ccccc21 | – | – | – | 0.44 | 27.2 | 1.25 | behavior (Mus musculus [6]): Significant stimulant; Ki [7]: 7.4 nM
13 | CC(=O)Nc1ccc([C@@H]2CN3CCC[C@H]3c3ccccc32)cc1 | 57 | 27 | – | 1.8 | 4.4 | – | behavior (Mus musculus [10]): Weak
14 | Br.c1ccc([C@@H]2Cc3ccccc3[C@@H]3CCCN23)cc1 | 0 | 7 | – | 0.87 | > 30 | – | behavior (Mus musculus [10]): Weak
15 | FC(F)(F)c1ccc([C@@H]2CN3CCC[C@H]3c3ccccc32)cc1 | – | -1 | 15 | – | – | – | inhibition [11]: 7%
16 | C#Cc1ccc([C@@H]2CN3CCC[C@@H]3c3ccccc32)cc1 | – | – | – | ~0.5 | ~0.5 | – | behavior (Mus musculus [6]): Significant stimulant
17 | C[C@H]1[C@H](c2ccccc2)c2ccccc2[C@@H]2CCCN21 | 17 | 62 | 15 | 3.3 | ~30 | – | behavior (Mus musculus [10]): Weak
18 | N#Cc1ccccc1[C@@H]1CN2CCC[C@@H]2c2ccccc21 | 33 | 71 | 6 | > 3 | > 3 | – | –
19 | c1ccc(C[C@@H]2CN3CCC[C@H]3c3ccccc32)cc1 | 15 | 100 | -3 | – | – | – | –
20 | Br.c1ccc([C@H]2CN3CCC[C@H]3c3ccsc32)cc1 | – | – | – | 0.79 | 5 | 1.4 | behavior (Mus musculus [6]): Significant stimulant; Ki [7]: 5.2 nM
21 | Br.c1ccc([C@@H]2CN3CCCCC[C@H]3c3ccccc32)cc1 | – | 13 | 6 | ~40 | ~40 | – | behavior (Mus musculus [10]): Weak; inhibition [11]: 19%
22 | Br.CCCCc1ccc([C@@H]2CN3CCC[C@H]3c3ccccc32)cc1 | 5 | 13 | 3 | – | > 30 | – | behavior (Mus musculus [10]): Weak
23 | Cc1ccccc1[C@@H]1CN2CCC[C@H]2c2ccccc21 | -1 | 12 | -6 | – | – | – | –
24 | Br.COc1cccc([C@@H]2CN3CCC[C@H]3c3ccccc32)c1 | – | – | – | > 60 | > 60 | 16.1 | behavior (Mus musculus [10]): Weak; inhibition [11]: 35%
25 | c1ccc([C@@H]2CN3CCC[C@@H]3c3ccccc32)cc1 (stereo in doubt; (+)-7b) | – | – | – | – | – | – | ED50 (Mus musculus [4]): 0.05 mg/kg; ED50 (Mus musculus [5]): 0.59 mg/kg; Ki [7]: 4.4 nM; Ki [9]: 83 nM
26 | Br.F[C@]1(c2ccccc2)CN2CCC[C@H]2c2ccccc21 | 26 | – | 6 | 1.2 | ~3 | 30.7 | behavior (Mus musculus [10]): Weak
